# ChEMBL document CHEMBL3124834, “Development of tag-free photoprobes for studies aimed at identifying the target of novel Group A Streptococcus antivirulence agents” (Bioorg Med Chem Lett, 2014)
# How the values were obtained:
# Streptococcus pyogenes = experiment: Growth inhibition of Streptococcus pyogenes UMAA2616 at 50 uM after 24 hrs relative to control; type: organism-based
# [1] = biological target: T1, Streptokinase (Streptococcus pyogenes) (UniProt P96471); experiment: Inhibition of Streptococcus pyogenes UMAA2616 streptokinase assessed as plasmin activity in human plasma at 5 uM after 24 hrs by colorimetric analysis relative to control
# T1 sequence (whole entry): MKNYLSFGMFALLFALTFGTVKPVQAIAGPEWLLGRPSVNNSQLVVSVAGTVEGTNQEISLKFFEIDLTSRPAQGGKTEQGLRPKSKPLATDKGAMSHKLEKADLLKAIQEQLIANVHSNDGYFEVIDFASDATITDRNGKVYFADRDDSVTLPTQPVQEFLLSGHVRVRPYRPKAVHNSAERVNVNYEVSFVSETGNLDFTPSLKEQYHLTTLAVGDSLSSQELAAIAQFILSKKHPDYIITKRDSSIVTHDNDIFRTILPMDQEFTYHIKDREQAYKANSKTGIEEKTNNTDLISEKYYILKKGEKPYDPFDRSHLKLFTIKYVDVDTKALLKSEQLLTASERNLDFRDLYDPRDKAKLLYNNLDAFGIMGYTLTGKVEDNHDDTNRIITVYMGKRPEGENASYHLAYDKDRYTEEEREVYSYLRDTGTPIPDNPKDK
# Procedure, shortened: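 GAS cultures incubated 24 hours with 5 μM compound. Culture supernatant was mixed with human plasma, and the resulting plasmin activity was followed by turnover of a plasmin-specific chromogenic substrate, read as absorbance at 405 nm. Value is the activity of the treated culture divided by that of a DMSO-treated control culture, ± standard deviation.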
# Streptokinase = biological target: T2, Streptokinase (Streptococcus pyogenes, UniProt P96471); experiment: Inhibition of Streptococcus pyogenes UMAA2616 streptokinase assessed as plasmin activity in human plasma after 24 hrs by colorimetric analysis
# T2 sequence (P96471 whole entry): T1 sequence (whole entry)
# Procedure, shortened: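 GAS culture grown 24 h with test compound (5 μM for ratio data); culture supernatant mixed with human plasma and resulting plasmin activity read as turnover of plasmin-specific chromogenic substrate at A405. Reported as SK activity relative to DMSO-treated control culture; IC50 taken as concentration giving 50% of maximal inhibition of SK expression; ± standard deviation.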
SMILES,T/C (Streptococcus pyogenes),T/C [1],IC50 (Streptokinase)
C#CCOCCSc1nc2c(c(=O)n1CC=C)C(C)(C)Cc1ccc(N=[N+]=[N-])cc1-2,0.98,0.3,190 nM
C#CCSc1nc2c(c(=O)n1CC=C)C(C)(C)Cc1cc(C(=O)c3ccccc3)ccc1-2,1.09,0.77,–
C=CCn1c(SCC)nc2c(c1=O)C(C)(C)Cc1ccc(OC)cc1-2,0.73,0.1,1300 nM
C#CCOCCSc1nc2c(c(=O)n1CC=C)C(C)(C)Cc1cc(OCCC3(C)N=N3)ccc1-2,1.07,0.49,330 nM
C#CCSc1nc2c(c(=O)n1CC=C)C(C)(C)Cc1cc(OCCC3(C)N=N3)ccc1-2,0.96,1.07,–
C#CCOCCOc1ccc2c(c1)CC(C)(C)c1c-2nc(SCCC2(C)N=N2)n(CC=C)c1=O,1.01,0.71,–
C#CCOc1ccc2c(c1)CC(C)(C)c1c-2nc(SCCC2(C)N=N2)n(CC=C)c1=O,1.02,0.89,–
C#CCOCCSc1nc2c(c(=O)n1CC=C)C(C)(C)Cc1cc(C(=O)c3ccccc3)ccc1-2,0.94,0.51,3800 nM
